Measured values collected from several papers.
Compare with care: the assays were run in different laboratories.
Target: Cyclin-dependent kinase-like 5 (CDKL5, Homo sapiens, UniProt O76039)
Residues used in one study (O76039 1-960): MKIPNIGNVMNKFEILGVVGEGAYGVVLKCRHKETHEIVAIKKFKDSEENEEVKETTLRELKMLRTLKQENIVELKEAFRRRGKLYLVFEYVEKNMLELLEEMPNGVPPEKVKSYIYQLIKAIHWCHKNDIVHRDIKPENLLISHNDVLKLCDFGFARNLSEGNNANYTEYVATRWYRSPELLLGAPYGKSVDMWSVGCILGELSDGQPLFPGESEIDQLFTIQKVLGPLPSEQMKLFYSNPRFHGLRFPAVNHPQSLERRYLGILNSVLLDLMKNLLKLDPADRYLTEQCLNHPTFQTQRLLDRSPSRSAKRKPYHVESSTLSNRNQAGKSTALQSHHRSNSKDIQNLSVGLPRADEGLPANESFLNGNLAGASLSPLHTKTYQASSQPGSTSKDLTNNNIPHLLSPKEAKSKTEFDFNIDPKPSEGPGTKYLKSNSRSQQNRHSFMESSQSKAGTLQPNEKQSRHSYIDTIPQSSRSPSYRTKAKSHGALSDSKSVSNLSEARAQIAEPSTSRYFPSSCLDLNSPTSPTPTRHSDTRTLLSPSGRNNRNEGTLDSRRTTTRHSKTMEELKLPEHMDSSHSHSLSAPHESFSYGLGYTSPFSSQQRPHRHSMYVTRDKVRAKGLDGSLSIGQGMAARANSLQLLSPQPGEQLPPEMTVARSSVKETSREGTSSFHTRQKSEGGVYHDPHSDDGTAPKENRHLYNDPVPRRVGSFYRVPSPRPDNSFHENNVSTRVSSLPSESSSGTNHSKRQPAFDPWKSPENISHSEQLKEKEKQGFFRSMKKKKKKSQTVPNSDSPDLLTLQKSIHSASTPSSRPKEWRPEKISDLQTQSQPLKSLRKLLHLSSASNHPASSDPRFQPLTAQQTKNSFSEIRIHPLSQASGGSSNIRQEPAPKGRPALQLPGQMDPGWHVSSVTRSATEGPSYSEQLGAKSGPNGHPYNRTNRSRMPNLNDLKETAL

| Structure (SMILES) | read-out | method | concentration | remaining binding |
| --- | --- | --- | --- | --- |
| Nc1ncc2c(n1)-c1c([nH]c3ccc(C#CC4CC4)cc13)CCCC2 | binding | competition with immobilised ligand | 1 µM | 90% |
| CC(C)CC(=O)N1CCc2nc(-c3ccc(Br)cc3)nc(N(C)Cc3ccccc3)c2C1 | cell-free assay | competition with immobilised ligand | 0.1 µM | 100% |
| CNC(=O)[C@@H]1CC[C@@H](n2c(-c3ccc4cnccc4c3)nc3ccc(C(=O)NCc4cccc(C(N)=O)c4)cc32)C1 | binding | competition with immobilised ligand | 1 µM | 100% |
| O=C(Nc1c[nH]nc1C(=O)NC1CCNCC1)c1cc(F)cc(F)c1 | binding | competition with immobilised ligand | 1 µM | 0.2% |
| CN(CCCC(F)(F)F)c1nccc(-c2cnn3ncccc23)n1 | binding |  | 1 µM | 100% |
| C=CC(=O)N1CCC(C(=O)NCC(=O)N2CCN(c3nc(-c4cnc(N)nc4C(F)F)nc(N4CCOCC4)n3)CC2)CC1 | binding | competition with immobilised ligand | 1 µM | 100% |
| O=C(NS(=O)(=O)c1ccc(NCC2CCOCC2)c([N+](=O)[O-])c1)c1ccc(N2CCN(Cc3ccc(C(F)(F)F)cc3-c3ccc(Cl)cc3)CC2)cc1Oc1cnc2[nH]ccc2c1 | cell-free assay | competition with immobilised ligand | 1 µM | 74% |
| C[C@H]1CCN(c2nccc(-c3cnn4ncccc34)n2)C1 | binding |  | 1 µM | 100% |
| COc1cnc(Nc2cccc(S(N)(=O)=O)c2)nc1N1CCN(c2ccccc2)C(=O)C1 | binding | competition with immobilised ligand | 1 µM | 100% |
| O=C(c1ccc(Nc2nccc(-c3cc4ccccc4s3)n2)cc1)N1CCC(N2CCCC2)CC1 | binding | competition with immobilised ligand | 1 µM | 91% |
| CCS(=O)(=O)c1cc2cc(C[C@](O)(CC(C)(C)c3ccc(F)cc3C(N)=O)C(F)(F)F)[nH]c2cn1 | cell-free assay | competition with immobilised ligand | 1 µM | 100% |
| CN(C)c1nccc(-c2cnn3ncccc23)n1 | binding |  | 1 µM | 100% |
| O=C(c1ccc(Nc2ncc(Cl)c(-c3ccc(Cl)s3)n2)cc1)N1CCC(N2CCCC2)CC1 | binding | competition with immobilised ligand | 1 µM | 26% |
| C[C@@H](c1cccc(C#N)c1)n1cc(Cl)cc(C(N)=O)c1=N | binding | competition with immobilised ligand | 1 µM | 89% |
| CN(c1nccc(-c2cnn3ncccc23)n1)C1CC1 | binding |  | 1 µM | 100% |
| CC(=O)Nc1c(C(C)=O)c(=O)n(C)c2nc(-c3ccc(Cl)cc3Cl)c(-c3ccc(Cl)cc3)cc12 | cell-free assay | competition with immobilised ligand | 1 µM | 100% |
| N[C@H]1CCN(c2nccc(-c3cnn4ncccc34)n2)C1 | binding |  | 1 µM | 100% |
| CS(=O)(=O)N1CCCC(NC(=O)[C@H](CCC2CCCCC2)NC(=O)c2ccc(CNc3ncnc4c3nnn4-c3ccccc3)cc2)C1 (some centres unmarked) | cell-free assay | competition with immobilised ligand | 0.1 µM | 100% |
| CN(C)c1nccc(-c2cnc3ncccn23)n1 | binding |  | 1 µM | 88% |
| O=C(NCCCN1CCOCC1)c1ccc(Nc2nccc(-c3cc4ccccc4s3)n2)cc1 | binding | competition with immobilised ligand | 1 µM | 40% |
